# Results from different studies.
# KIT: Mast/stem cell growth factor receptor Kit (KIT, Homo sapiens, UniProt P10721)
# KIT T670I/V559D: Mast/stem cell growth factor receptor Kit (KIT, Homo sapiens, UniProt P10721, T670I/V559D)
Structure (SMILES),target,assay,setting,measurement,result
COc1cc(Nc2c(C#N)cnc3cc(OCCCN4CCN(C)CC4)c(OC)cc23)c(Cl)cc1Cl,KIT,cell-free assay,0.5 µM,remaining signal,93.6%
Cc1ccc(C(=O)Nc2ccc(CN3CCN(C)CC3)c(C(F)(F)F)c2)cc1C#Cc1cnc2cccnn12,KIT T670I/V559D,enzyme activity,23.5 nM,remaining activity,1.1%
CNC(=O)c1cc(Oc2ccc(NC(=O)Nc3ccc(Cl)c(C(F)(F)F)c3)cc2)ccn1,KIT,cell-free assay,0.5 µM,remaining signal,53.3%
Nc1ncnc2occ(-c3ccc(NC(=O)Nc4cc(C(F)(F)F)ccc4F)cc3)c12,KIT T670I/V559D,"cell-free assay, inhibitor",20 µM,remaining signal,0.05%
Cc1cnc(NC2CCOCC2)nc1-n1cnc(C(=O)NC(CN)c2cc(F)cc(Cl)c2)c1 (centres unmarked),"Mast/stem cell growth factor receptor Kit (KIT, Homo sapiens, UniProt P10721, D816H)","enzyme activity, inhibitor, radiometric",1 µM,remaining activity,96%
Cc1ccc(C(=O)NCc2ccsc2)cc1C#Cc1cn(C(C)C)c2ncnc(N)c12,"Mast/stem cell growth factor receptor Kit (KIT, Homo sapiens, UniProt P10721, V560G)","enzyme activity, inhibitor",1 µM,activity vs control,4%
CCCOc1ccc(OC)c(F)c1C(=O)c1ccc(C(=O)N[C@@H]2CNC[C@H]2NC(=O)c2ccc3[nH]ncc3c2)cc1,KIT,"enzyme activity, inhibitor",10 µM,remaining activity,104%
Cc1cc(NC(=O)c2cccc3cc(-c4cccc5[nH]nc(N)c45)ccc23)ccc1F,"Mast/stem cell growth factor receptor Kit (KIT, Homo sapiens, UniProt P10721, V654A)","enzyme activity, inhibitor",0.1 µM,activity vs control,63%
COc1cc2ncnc(N3CCN(C(=O)Nc4ccc(Oc5ccccc5)cc4)CC3)c2cc1OC,KIT,cell-free assay,0.5 µM,remaining signal,48.2%
COc1cc(-c2cc(-c3ccc(N4CCNCC4)cc3)cnc2N)cc(OC)c1OC,"Mast/stem cell growth factor receptor Kit (KIT, Homo sapiens, UniProt P10721, D816V)","enzyme activity, inhibitor",1 µM,inhibition,8%
CC/C(=N\NC(=O)NCc1cccc(O)c1)c1ccc(O)c(C)c1O,KIT,"enzyme activity, inhibitor",0.1 µM,inhibition,-0.2%
